Laboratory results reported in ChEMBL document CHEMBL4196208, “Antiproliferative Sesquiterpenoids from Ligularia rumicifolia with Diverse Skeletons” (J Nat Prod, 2018).
Activity calls are given as the source filed them. The calls are words filed in the database; no cut-off is given here.

Tests used:
Assay type in all cases: functional, cell-based
MV4-11 = assay: Antiproliferative activity against human MV411 cells after 72 hrs by MTT assay; conditions: for IC50: MV4-11, 72 h
Summary of the method: (§1)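 Human tumour lines HGC-27 (stomach), A-549 (lung), HeLa (cervical) and MV4-11 (leukemia) tested in a standard MTT assay, with taxol as positive control. Each assay repeated more than three times. IC50 calculated by the Reed and Muench method, reported as mean ± SD.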

A549 = assay: Antiproliferative activity against human A549 cells after 72 hrs by MTT assay; conditions: for IC50: A549, 72 h; summary of the method: as §1
HGC-27 = assay: Antiproliferative activity against human HGC27 cells after 72 hrs by MTT assay; conditions: for IC50: HGC-27, 72 h; summary of the method: as §1
HeLa = assay: Antiproliferative activity against human HeLa cells after 72 hrs by MTT assay; summary of the method: as §1

SMILES	IC50 (MV4-11)	IC50 (A549)	IC50 (HGC-27)	IC50 (HeLa)	Activity (MV4-11)	Activity (A549)	Activity (HGC-27)	Activity (HeLa)
C=C(C)[C@@H]1C[C@@]2(C)C(=CC1=O)CC[C@@H](OC(=O)CC(C)C)[C@@H]2C	7.5 µM	9.7 µM	5.3 µM	6.6 µM				
C/C=C(/C)C(=O)OC1=C(C)[C@H](O)C/C(=C(/C)C(CC=C(C)C)OC(=O)/C(C)=C\C)C1=O (some centres not stated)					inactive	inactive	inactive	inactive
C=C1[C@H]2[C@@H]([C@@H]([C@@H](C)OC)C(=O)[C@H]2OC(=O)C(C)CC)[C@H]([C@@]2(C)CO2)[C@@H](OC(=O)/C(C)=C\C)[C@H]1OC(=O)/C=C(\C)CC (some centres not stated)					inactive	inactive	inactive	inactive
C=C1[C@H]2[C@@H](/C(=C/C)C(=O)[C@H]2OC(=O)C(C)CC)[C@H]([C@@]2(C)CO2)[C@@H](OC(=O)CC(C)CC)[C@H]1OC(=O)/C=C(\C)CC (some centres not stated)					inactive	inactive	inactive	inactive
C=C(C(CC=C(C)C)OC(=O)/C(C)=C\C)[C@@H]1C(=O)C(OC(C)=O)=C(C)[C@H](O)[C@H]1OC(=O)/C(C)=C\C (some centres not stated)	2.9 µM	9.8 µM	2.2 µM	6.3 µM				
C/C=C(/C)C(=O)OC(CC=C(C)C)/C(C)=C1\C[C@@H](O)C(C)=C(OC(C)=O)C1=O (some centres not stated)					inactive	inactive	inactive	inactive
C=C1[C@H]2[C@@H](/C(=C/C)C(=O)[C@H]2OC(=O)C(C)CC)[C@H]([C@@]2(C)CO2)[C@@H](OC(=O)/C(C)=C\C)[C@H]1OC(=O)/C=C(\C)CC (some centres not stated)					inactive	inactive	inactive	inactive
C=C(C)[C@@H]1C[C@@]2(C)C(=CC1=O)[C@H](O)C[C@@H](OC(=O)/C(C)=C\C)[C@@H]2C	2.5 µM	13.5 µM	7.2 µM	5.7 µM				
C=C1[C@@H]2[C@H](OC(=O)C(C)CC)[C@H](OC(C)=O)[C@H]([C@@H](C)OC(=O)C[C@@H](C)O)[C@H]2[C@H]([C@@]2(C)CO2)[C@@H](OC(=O)CC(C)CC)[C@H]1OC(=O)/C=C(\C)CC (some centres not stated)					inactive	inactive	inactive	inactive
CC(=O)O[C@H]1C(=O)[C@@]2(C)[C@H]([C@H](OC(=O)c3ccccc3)[C@]3(O)C[C@H](OC(=O)[C@H](O)[C@@H](NC(=O)c4ccccc4)c4ccccc4)C(C)=C1C3(C)C)[C@]1(OC(C)=O)CO[C@@H]1C[C@@H]2O [PACLITAXEL]	0.017 µM	0.051 µM	0.028 µM	0.046 µM				
C=C(C(CC=C(C)C)OC(=O)/C(C)=C\C)[C@@H]1C[C@H](O)[C@](C)(OC)C(=O)[C@H]1OC(C)=O (some centres not stated)					inactive	inactive	inactive	inactive
C=C(C(CC=C(C)C)OC(=O)/C(C)=C\C)[C@@H]1[C@H](OC(=O)/C(C)=C\C)[C@@H]2O[C@]2(C)C(=O)[C@H]1OC(C)=O (some centres not stated)					inactive	inactive	inactive	inactive
C=C1[C@H]2[C@@H](/C(=C\C)C(=O)[C@H]2OC(=O)C(C)CC)[C@H]([C@@]2(C)CO2)[C@@H](OC(=O)/C(C)=C\C)[C@H]1OC(=O)/C=C(\C)CC (some centres not stated)					inactive	inactive	inactive	inactive
C=C(C)[C@@H]1C[C@@]2(C)C(=CC1=O)CC[C@@H](O)[C@@H]2C					inactive	inactive	inactive	inactive
C/C=C(/C)C(=O)O[C@@H]1CCC2=CC(=O)[C@H]([C@]3(C)CO3)C[C@]2(C)[C@H]1C					inactive	inactive	inactive	inactive
C/C=C(/C)C(=O)O[C@@H]1CCC2=CC(=O)[C@@H]([C@@]3(C)CO3)C[C@]2(C)[C@H]1C					inactive	inactive	inactive	inactive
C=C(C)[C@@H]1C[C@@]2(C)C(=CC1=O)CC[C@@H](OC(=O)C=C(C)C)[C@@H]2C					inactive	inactive	inactive	inactive
C=C(C(CC=C(C)C)OC(=O)/C(C)=C\C)[C@H]1C[C@@H](O)C(C)=C(OC(C)=O)C1=O (some centres not stated)					inactive	inactive	inactive	inactive
C=C1[C@H]2[C@@H](/C(=C/C)C(=O)[C@H]2OC(=O)C(C)CC)[C@H]([C@@]2(C)CO2)[C@@H](OC(=O)C(C)CC)[C@H]1OC(=O)/C=C(\C)CC (some centres not stated)					inactive	inactive	inactive	inactive

SMILES	IC50 (MV4-11)	IC50 (A549)	IC50 (HGC-27)	IC50 (HeLa)	Activity (MV4-11)	Activity (A549)	Activity (HGC-27)	Activity (HeLa)
C=C1[C@H]2[C@@H]([C@@H]([C@@H](C)OC)C(=O)[C@H]2OC(=O)C(C)CC)[C@H]([C@@]2(C)CO2)[C@@H](OC(=O)C(C)CC)[C@H]1OC(=O)/C=C(\C)CC (some centres not stated)					inactive	inactive	inactive	inactive
C=C(C(CC=C(C)C)OC(=O)/C(C)=C\C)[C@@H]1[C@@H](O)[C@@H]2O[C@]2(C)C(=O)[C@H]1OC(C)=O (some centres not stated)					inactive	inactive	inactive	inactive
C=C(C)[C@@H]1C[C@@]2(C)C(=CC1=O)CC[C@@H](OC(=O)CC(C)CC)[C@@H]2C (some centres not stated)	1.1 µM	6.6 µM	3.6 µM	3.3 µM				
C=C1CO[C@H]2C[C@@H]1Cc1c2ccc(O)c1C					inactive	inactive	inactive	inactive
C=C(c1ccc(C)c(O)c1O)C(CC=C(C)C)OC(=O)/C(C)=C\C (configuration not stated)					inactive	inactive	inactive	inactive
C=C(C)[C@@H]1CCc2ccc(O)c(C)c2C1					inactive	inactive	inactive	inactive
C=C(C(/C=C/C(C)(C)O)OC(=O)/C(C)=C\C)[C@@H]1[C@H](OC(=O)/C(C)=C\C)[C@@H]2O[C@]2(C)C(=O)[C@H]1OC(C)=O (some centres not stated)					inactive	inactive	inactive	inactive
C=C(C)[C@@H]1C[C@@]2(C)C(=CC1=O)CC[C@@H](OC(=O)/C(C)=C/C)[C@@H]2C					inactive	inactive	inactive	inactive
C=C(C(CC=C(C)C)OC(=O)/C(C)=C\C)[C@@H]1C[C@H](Cl)[C@](C)(O)C(=O)[C@H]1OC(C)=O (some centres not stated)					inactive	inactive	inactive	inactive
C=C(C(CC=C(C)C)OC(=O)/C(C)=C\C)[C@@H]1C[C@H](O)[C@](C)(OC)C(=O)[C@H]1OC(=O)/C(C)=C\C (some centres not stated)					inactive	inactive	inactive	inactive
C=C(C)[C@@H]1C[C@@]2(C)C(=CC1=O)[C@@H](O)C[C@@H](OC(=O)/C(C)=C\C)[C@@H]2C	0.5 µM	6.3 µM	2.1 µM	2.4 µM				
C=C1[C@H]2[C@H]([C@H]([C@@]3(C)CO3)[C@@H](OC(=O)/C(C)=C\C)[C@H]1OC(=O)/C=C(\C)CC)[C@@H](CC)C(=O)[C@H]2OC(=O)C(C)CC (some centres not stated)					inactive	inactive	inactive	inactive
C=C1[C@H]2[C@@H](/C(=C\C)C(=O)[C@H]2OC(=O)C(C)CC)[C@H]([C@@]2(C)CO2)[C@@H](OC(=O)CC(C)CC)[C@H]1OC(=O)/C=C(\C)CC (some centres not stated)					inactive	inactive	inactive	inactive
C=C1[C@@H]2[C@H](OC(=O)C(C)CC)[C@H](OC(C)=O)[C@H]([C@@H](C)OC(=O)C[C@@H](C)O)[C@H]2[C@H]([C@@]2(C)CO2)[C@@H](OC(=O)/C(C)=C\C)[C@H]1OC(=O)/C=C(\C)CC (some centres not stated)	9 µM	12.5 µM	6.1 µM	8.4 µM				
C=C(C(CC=C(C)C)OC(=O)/C(C)=C\C)[C@@H]1C[C@@H]2O[C@]2(C)C(=O)[C@@H]1OC(C)=O (some centres not stated)					inactive	inactive	inactive	inactive
C=C(C(CC=C(C)C)OC(=O)/C(C)=C\C)[C@@H]1[C@@H](O)[C@@H](OC(=O)/C(C)=C/C)[C@](C)(O)C(=O)[C@H]1OC(C)=O (some centres not stated)					inactive	inactive	inactive	inactive
C=C(C)[C@@H]1C[C@@]2(C)C(=CC1=O)CC[C@@H](OC(=O)/C(C)=C\C)[C@@H]2C					inactive	inactive	inactive	inactive
C=C(C(CC=C(C)C)OC(=O)/C(C)=C\C)[C@@H]1[C@@H](O)[C@@H](OC(=O)/C(C)=C\C)[C@](C)(O)C(=O)[C@H]1OC(C)=O (some centres not stated)					inactive	inactive	inactive	inactive
C=C1[C@H]2[C@@H](/C(=C\C)C(=O)[C@H]2OC(=O)C(C)CC)[C@H]([C@@]2(C)CO2)[C@@H](OC(=O)C(C)CC)[C@H]1OC(=O)/C=C(\C)CC (some centres not stated)					inactive	inactive	inactive	inactive
